Measured values taken from ChEMBL document CHEMBL1123730, “Synthesis and pharmacological evaluation of a new class of 2-(2-aminothiazol-4-yl)-2-hydrazonoacetamido cephalosporins” (J Med Chem, 1987).
≈ marks a conversion by molar mass, not a printed value.

Key:
[1] = Distribution (50 mg/kg) was determined in lung 5 min after intramuscular administration; format: ADME, organism-based; settings: im, read-out: Tissue distribution
Outline: (§1)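 Wistar rats (200-250 g, groups of five) given 50 mg/kg in sterile water iv or im; killed at set times, lung, liver and kidney homogenized in 0.1 M pH 7.3 phosphate buffer (tissue:buffer 1:5). Drug assayed by agar diffusion on Nutrient Agar with E. coli ATCC 10536 (37 °C, 18 h); standards in phosphate buffer; detection limit 0.5 μg/mL; mean ± SEM.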

Salmonella = assay: Geometrical average of minimum bactericidal concentration was determined in isosensitest broth against Salmonella; format: functional
Salmonella typhimurium = assay: In vivo protective dose was determined in infected swiss mice (120/strain) infected ip with Salmonella Typhimurium T.O. with an inoculum size-0.5 mL of 10 E6 CFU/mL of suspension. Activity in range of 5.47-15.81; format: functional, Salmonella enterica subsp. enterica serovar Typhimurium; settings: Salmonella enterica
Sarcina [2] = assay: Geometrical average of minimum bactericidal concentration was determined in isosensitest broth against Sarcina; format: functional
[3] = Distribution (50 mg/kg) was determined in liver 15 min after intramuscular administration; format: ADME, organism-based; settings: im, read-out: Tissue distribution; outline: as §1
Staphylococcus aureus = assay: Geometrical average of minimum inhibitory concentration was determined in isosensitest broth against Staphylococcus; format: functional
[4] = Distribution (50 mg/kg) was determined in liver 30 min after intravenous administration; format: ADME, organism-based; settings: read-out: Tissue distribution; outline: as §1
Pseudomonas = assay: Geometrical average of minimum bactericidal concentration was determined in isosensitest broth against Pseudomonas; format: functional
Escherichia coli = assay: In vivo protective dose was determined in infected swiss mice (120/strain) infected ip with Escherichia coli ISM with an inoculum size-0.5 mL of 10 E6 CFU/mL of suspension. Activity in range of 0.90-2.34; format: functional
[5] = Serum level was determined at 30 min after intramuscular administration of 50 mg/kg in rats; format: ADME, organism-based; parameters: dose 50 mg/kg, route intramuscular; settings: rat, im, read-out: Serum level
Outline: (§2)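 Dose 50 mg/kg in sterile water, iv or im, to Wistar rats 200-250 g, five per time point; killed at set intervals, blood centrifuged for serum. Antibiotic measured by agar diffusion on Nutrient Agar with E. coli ATCC 10536 (37 °C, 18 h), standards diluted in serum; detection limit 1 μg/mL. Mean ± SEM of five rats.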

[6] = Distribution (50 mg/kg) was determined in lung 120 min after intramuscular administration; format: ADME, organism-based; settings: im, read-out: Tissue distribution; outline: as §1
Alcaligenes = assay: Geometrical average of minimum inhibitory concentration was determined in isosensitest broth against Alcaligenes; format: functional
[7] = Distribution (50 mg/kg) was determined in kidney 30 min after intramuscular administration; format: ADME, organism-based; settings: im, read-out: Tissue distribution; outline: as §1
Klebsiella = assay: Geometrical average of minimum inhibitory concentration was determined in isosensitest broth against Klebsiella; format: functional
[8] = Distribution (50 mg/kg) was determined in lung 5 min after intravenous administration; format: ADME, organism-based; settings: read-out: Tissue distribution; outline: as §1
Neisseria perflava = assay: Geometrical average of minimum bactericidal concentration was determined in isosensitest broth against Neisseria perfl (1); format: functional
[9] = Distribution (50 mg/kg) was determined in kidney 5 min after intramuscular administration; format: ADME, organism-based; settings: im, read-out: Tissue distribution; outline: as §1
Bacillus [10] = assay: Geometrical average of minimum bactericidal concentration was determined in isosensitest broth against Bacillus; format: functional
[11] = Distribution (50 mg/kg) was determined in lung 30 min after intravenous administration; format: ADME, organism-based; settings: read-out: Tissue distribution; outline: as §1
[12] = Serum level was determined at 240 min after an intravenous administration of 50 mg/kg in rats; format: ADME, organism-based; parameters: dose 50 mg/kg, route intravenous; settings: rat, read-out: Serum level; outline: as §2
[13] = Serum level was determined at 240 min after intramuscular administration of 50 mg/kg in rats; format: ADME, organism-based; parameters: dose 50 mg/kg, route intramuscular; settings: rat, im, read-out: Serum level; outline: as §2
[14] = Distribution (50 mg/kg) was determined in liver 15 min after intravenous administration; format: ADME, organism-based; settings: read-out: Tissue distribution; outline: as §1
Bacillus [15] = assay: Geometrical average of minimum inhibitory concentration was determined in isosensitest broth against Bacillus; format: functional
[16] = Serum level was determined at 60 min after intramuscular administration of 50 mg/kg in rats; format: ADME, organism-based; parameters: dose 50 mg/kg, route intramuscular; settings: rat, im, read-out: Serum level; outline: as §2
[17] = Serum level was determined at 360 min after intramuscular administration of 50 mg/kg in rats; format: ADME, organism-based; parameters: dose 50 mg/kg, route intramuscular; settings: rat, im, read-out: Serum level; outline: as §2
[18] = Distribution (50 mg/kg) was determined in liver 60 min after intravenous administration; format: ADME, organism-based; settings: read-out: Tissue distribution; outline: as §1
Sarcina [19] = assay: Geometrical average of minimum inhibitory concentration was determined in isosensitest broth against Sarcina; format: functional
Streptococcus = assay: Geometrical average of minimum bactericidal concentration was determined in isosensitest broth against Streptococcus; format: functional

## Cn1nnnc1SCC1=C(C(=O)O)N2C(=O)[C@@H](NC(=O)/C(=N/N)c3csc(N)n3)[C@H]2SC1
[1]
  concentration at 5 min: ≤ 5000 ng/g
Salmonella
  MBC: 1.79 µg/mL (≈ 3.6 µM)
Salmonella typhimurium
  ED50: 9.3 mg/kg
Sarcina [2]
  MBC: 2.21 µg/mL (≈ 4.45 µM)
[3]
  concentration at 0.25 h: 15400 ng/g
Staphylococcus aureus
  MIC: 6.69 µg/mL (≈ 13.5 µM)
[4]
  concentration at 0.5 h: 18800 ng/g
Pseudomonas
  MBC: > 100 µg/mL
Escherichia coli
  ED50: 1.45 mg/kg
[5]
  concentration at 0.5 h: 96200 ng/mL
[6]
  concentration at 2 h: ≤ 5000 ng/g
Alcaligenes
  MIC: 8.83 µg/mL (≈ 17.8 µM)
[7]
  concentration at 0.5 h: 36200 ng/g
Klebsiella
  MIC: 1.17 µg/mL (≈ 2.36 µM)
[8]
  concentration at 5 min: 26400 ng/g
Neisseria perflava
  MBC: < 0.09 µg/mL
[9]
  concentration at 5 min: 6420 ng/g
Bacillus [10]
  MBC: 50 µg/mL (≈ 101 µM)
[11]
  concentration at 0.5 h: 8970 ng/g
[12]
  concentration at 4 h: 3650 ng/mL
[13]
  concentration at 4 h: 10200 ng/mL
[14]
  concentration at 0.25 h: 25800 ng/g
Bacillus [15]
  MIC: 42 µg/mL (≈ 84.6 µM)
[16]
  concentration at 1 h: 64400 ng/mL
[17]
  concentration at 6 h: 3430 ng/mL
[18]
  concentration at 1 h: 9220 ng/g
Sarcina [19]
  MIC: 1.56 µg/mL (≈ 3.14 µM)
Streptococcus
  MBC: 70.7 µg/mL (≈ 142 µM)
